This sample holds only a part of the variants without activity.
B1: tRNA (parent)
chain: GUUCCGUUGGCGUAAUGGUAACGCGUCUCCCUCCUAAGGAGAAGACUGCGGGUUCGAGUCCCGUACGGAACG

Variants of: B1
Experiment: yeast fitness relative to wild type (ratio to wild type); higher = fitter; tRNA-Arg(CCU), competitive growth, 37 C, YPD
In short: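 Variants of the tRNA-Arg(CCU) gene were chemically synthesised with a 3% per-site mutation rate across 69 sites and placed at the native genomic locus in Saccharomyces cerevisiae. Six parallel replicates of the pooled strains were competed in YPD at 37°C for 24 hours, and gene amplicons from the start and end populations were read by 100-nucleotide paired-end sequencing. Darwinian fitness relative to wild type was derived from changes in genotype frequencies. Genotypes required ≥ 100 starting reads, and estimates < 0.5 were set to 0.5.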
Work on GUUCCGUUGGCGUAAUGGUAACGCCUCUCCCUCCUAAGGAGAAGACUGCGGGUUCGAGUCCCAUCCGGAACG yielded a yeast fitness of 0.6.
Work on GUUCCGUUGGCGUAAUGGUAACGCCUCUCCCCCCUAGGGAGAAGACUGCGGGUUCGAGUCCCGUACGGGGCG yielded a yeast fitness of no more than 0.5.
In the case of GUUCCGUUGGCGUAAUGGUAACGCUUCUCCCUCCUAAGGAGAAGACUGCGGGUUCGAGUCCCGUACGGAACG, the yeast fitness is reported as 0.937.
Variant GUUCCGUUGGCGUAAUGGUAACGCUUAUCCCUCCUAAGGAAAAGACUGCGGGUUCGAGUCCUGUACGGAACG has a yeast fitness of no more than 0.5.
GUUCCGUUGGCGUAAUGGUAACGCGACUCCCUCCUGAGGAGAAGACUGCGGGUUCCAGUCCCGUACGGAACG showed a yeast fitness of no more than 0.5.
GUUCCGUUGGCGUAAUGGUAACGCUUCUCCCUCCUAAGGAGAAGCCUGCGGGUUCGAGUCCAGUACGGAACG showed a yeast fitness of 0.777.
For GUUCCGUUGGCGUAAUGGUAACGCGACUCCCUCCUGGGGAGAAGAGUGUGGGUCCGAGUCCCGUACGGAGCG, the yeast fitness was 0.754.
In the case of GUUCCGUUGGCGUAAUGGUAACGCCUCUCCCUCCUAAGGAGAAGACUGCGGGCUCGAAUCCCGUACGGAACG, the yeast fitness is reported as 0.605.
With GUUCCGUUGGCGUAAUGGUAACGCUUCUCCCUCCUUAGGAGAAGACUGCGGGUUCCAGUCCCGCCCGGAACG the yeast fitness was no more than 0.5.
GUUCCGUUGGCGUAAUGGUAACGCCUCUCCCUCCUAAGGAGAAGACUGCGGCUUCGAGUCCCGUACGGAACG gave a yeast fitness of 0.574.
For GUUCCGUUGGCGUAAUGGUAACGCCUCUCCCACCUAAGGAGAAGACUGCGGGUUCGAGUACCGUACGGAACG, the yeast fitness was no more than 0.5.
GUUCCGUUGGCGUAAUGGUAACGCCUCUCCCUCCUAAGGAGAAGACUGCGGGUUCGAGUCCCGAACGGAACG gave a yeast fitness of 0.709.
With GUUCCGUUGGCGUAAUGGUAACGCGACUCCCUCCUCAGGAGAAGACUGCGGGUUCGAGUCUCGUACGGAACG the yeast fitness was no more than 0.5.
GUUCCGUUGGCGUAAUGGUAACGCCUCUCCCUCCUAAGGAGAAGACUGCGGGUUCGAGUCCCGUACGAGACG showed a yeast fitness of 0.607.
GUUCCGUUGGCGUAAUGGUAACGCCGCUCCCUCCUAAGGAGAAGAGUGCGGGUUCGAGUCCCGUACGGUACG showed a yeast fitness of 0.521.
Work on GUUCCGUUGGCGUAAUGGUAACGCCUCUCCCUCCUAAGGACAAGAUUGCGGGUUCGAGUCGCGUACGGAACG yielded a yeast fitness of no more than 0.5.
GUUCCGUUGGCGUAAUGGUAACGCCUCUCCCUCCAAAGGAGAAGACUGCGGGUUCGAGUCCCGUACGGAACG gave a yeast fitness of 0.604.
In the case of GUUCCGUUGGCGUAAUGGUAACGCCUCUCCCUCCCAAGGAGAAGACUGCGGGUUCGAGUCCCGUACGGAACG, the yeast fitness is reported as 0.862.
Work on GUUCCGUUGGCGUAAUGGUAACGCCGCUCCCUCCUAAGGAGAAGAGUGCGGGUUCGAGUCCCGUACGGAACG yielded a yeast fitness of 0.576.
Work on GUUCCGUUGGCGUAAUGGUAACGCCUCUCCCUCCUAAGGAGAAGACUGCGGGUUCGACUCCCGUACGGAACG yielded a yeast fitness of 1.
GUUCCGUUGGCGUAAUGGUAACGCCGCUCCCUCCUAAGGAGAAGAGUGCGGGUUCGAGUGCCGUACGGAACG showed a yeast fitness of no more than 0.5.
For GUUCCGUUGGCGUAAUGGUAACGCCCCUCCCUCCUAAGGAGAAGACUGCGGGUUCGAGUCCCGUACGGAACG, the yeast fitness was 0.904.
Variant GUUCCGUUGGCGUAAUGGUAACGCUUCUCCCUCCUUAGGAGAAGACUGUGGGUUCGAGUCCCGUACGGAACG has a yeast fitness of no more than 0.5.
In the case of GUUCCGUUGGCGUAAUGGUAACGCCUCUCCCUCCAAUGGAGAAGACUGCGGGUUCGAGUCCCGUACAGAGCG, the yeast fitness is reported as no more than 0.5.
Variant GUUCCGUUGGCGUAAUGGUAACGCCUCUCCCACCUAAGGCGAAGACUGCGGGUUCGAGUCCCGUACGGAACG has a yeast fitness of no more than 0.5.
With GUUCCGUUGGCGUAAUGGUAACGCCUCUCCCUCCUAAGGACAAGAUUGCGGGUUCGAGCCCCGUUCGGAACG the yeast fitness was no more than 0.5.
For GUUCCGUUGGCGUAAUGGUAACGCCUCUCCCUCCUAAGGACAAGAUUGCGGGUUCGAGUCCCGUUCGGAACG, the yeast fitness was 0.551.
Variant GUUCCGUUGGCGUAAUGGUAACGCCUCUCCCUCCUAAGGAGAAGACUGCGGGUUCGAGUCCCCUACGGAACG has a yeast fitness of 0.716.
With GUUCCGUUGGCGUAAUGGUAACGCCUCUCCCUCCUAAGGAGAAGACCGCGGGUUCGAGUCCCAUCCGGAACG the yeast fitness was no more than 0.5.
Work on GUUCCGUUGGCGUAAUGGUAACGCCUCUCCCGCCUAAGGAGAAGACUGCGGGUUCGAGUCCCGUGCGGAACG yielded a yeast fitness of no more than 0.5.
With GUUCCGUUGGCGUAAUGGUAACGCCUCUCCCUCCUAACGAGAAGACUCGGGGUUCGAGUCCCGUACGGAACG the yeast fitness was no more than 0.5.
GUUCCGUUGGCGUAAUGGUAACGCCUCUCCCUCCUAAGGAGAAGACUGCGGGUUCGAGUCCCGUACAAAACG showed a yeast fitness of 0.655.
Variant GUUCCGUUGGCGUAAUGGUAACGCCUCUCCCUCCUAAGCAGAACACUGCGGGUUCGAGUUCCGUACGCAACG has a yeast fitness of no more than 0.5.
With GUUCCGUUGGCGUAAUGGUAACGCUUCUCCCUCCUAAGGAGAAGACUGCGGGUUCGAGCCCCGUACGGAACG the yeast fitness was 0.657.
GUUCCGUUGGCGUAAUGGUAACGCGACUCCCUCCUAAGGAGAAGACUGCGGGUUCGAGUCCCGUACGGAACG showed a yeast fitness of 0.996.
In the case of GUUCCGUUGGCGUAAUGGUAACGCCUCUCCCUCCUAAGGACAAGACUGCGGGUUCGAGUCCCGUACGCAACG, the yeast fitness is reported as 0.565.
In the case of GUUCCGUUGGCGUAAUGGUAACGCCGCUCCCUCCUAAGGUGAAGAGUGCGGGUUCGAGUCCCGUACGGAUCG, the yeast fitness is reported as no more than 0.5.
GUUCCGUUGGCGUAAUGGUAACGCUUCUCCCUCCUUAGGAGAAGACUGCGGGUUCCAGUCCCGUCCGGAACG gave a yeast fitness of 0.521.
Work on GUUCCGUUGGCGUAAUGGUAACGCCGCUCCCUCCUAAGGAGAAGAGUGCGGGUUCGAGUCCCGUACGGAUCG yielded a yeast fitness of 0.62.
With GUUCCGUUGGCGUAAUGGUAACGCCGCUCCCUCCUAAGGAGAAGACUGCGCGUUCGAGUCCCGUACGGAACG the yeast fitness was no more than 0.5.
With GUUCCGUUGGCGUAAUGGUAACGCCUCUCCCUCCUAAGCAGAACACUGCGGGUUCGAGUCCCGUACGGAACG the yeast fitness was no more than 0.5.
GUUCCGUUGGCGUAAUGGUAACGCCUCUCCCCCCUAAGGAAAAGACUGCGGGUUCGAGUCCCGUACGGAACG gave a yeast fitness of no more than 0.5.
GUUCCGUUGGCGUAAUGGUAACGCUUCUCCCUCGUAAGGAGAAGACUGCGGGUUGGAGCUCCGUACUGAACG gave a yeast fitness of no more than 0.5.
Work on GUUCCGUUGGCGUAAUGGUAACGCCUCUCCCUCCUAAGGAAAAGACUGCGGGUUCGAGUCCCGUACGGAACG yielded a yeast fitness of 0.789.
Work on GUUCCGUUGGCGUAAUGGUAACGCCUCUCCCUCCUAAGGAGAAGACUGCGGGUUCGACUCCCGUACCGAACG yielded a yeast fitness of 0.706.
GUUCCGUUGGCGUAAUGGUAACGCCUCCCCCUCCUAAGGAGAAGACUGCGGGUUAGAGUCCCGUACGGAACG gave a yeast fitness of 0.539.
With GUUCCGUUGGCGUAAUGGUAACGCCUCUCCCUCCUAAAGAGAAGACUGCGGGUUCGAGUCCCGUGCGGAACG the yeast fitness was 1.04.
For GUUCCGUUGGCGUAAUGGUAACGCCUCACCCUACUAAGGAGAAGACUGCGGGUUCGAGUCCCGUACGGAACG, the yeast fitness was 0.539.
Variant GUUCCGUUGGCGUAAUGGUAACGCUUCUACCUCCUAAGGAGAAGACUGCGGGUUCCAGUCCCGUACGGAACG has a yeast fitness of no more than 0.5.
GUUCCGUUGGCGUAAUGGUAACGCUUCUCCCUCCUUAGGAGAAGACUGCGGGUUCGAGUCCCGUACGGAACG showed a yeast fitness of 0.531.
In the case of GUUCCGUUGGCGUAAUGGUAACGCCGCUCCCUCCUAAGGAGAAGAGUGCGGGUUCGAGUCACGUACGGAUCG, the yeast fitness is reported as no more than 0.5.
Variant GUUCCGUUGGCGUAAUGGUAACGCCGCUCCCUCCUGAGGAGAAGAGUGCGGGUUCGAGUCCCGUACGGAUCG has a yeast fitness of no more than 0.5.
With GUUCCGUUGGCGUAAUGGUAACGCCUCUCCCUCCUAAGGAGAAGACUGCGGGUUCGAGUCCCGUACGAAACG the yeast fitness was 0.817.
GUUCCGUUGGCGUAAUGGUAACGCCUCUCCCUCCUAAGGAGAAGACUGCGGGUUCGAGUCCCGUACGCAACG gave a yeast fitness of 0.796.
In the case of GUUCCGUUGGCGUAAUGGUAACGCCUCUCCCUCCUAAGCAGAAGACUGCGGGUGCGAGUCCCGUUCGGAACG, the yeast fitness is reported as 0.514.
GUUCCGUUGGCGUAAUGGUAACGCCUCUCCCUCCUAAGGAGAAGACGGCGGAUUCGAGUCCCGUACGGAACG gave a yeast fitness of 0.549.
GUUCCGUUGGCGUAAUGGUAACGCCUCUCCCUCCUAAGCAGAAGACUGCGGGUUCGAGUCCCGUACGGAACG showed a yeast fitness of 0.685.
GUUCCGUUGGCGUAAUGGUAACGCCUCUCCCUCCUAAGGAGAAGACCGCGGGUUCGAGUCCCGUACGGAACG showed a yeast fitness of 0.954.
GUUCCGUUGGCGUAAUGGUAACGCUUCUCCCUCCUAAGGAGAACACUGCGGGUUCGAGUCCCGUACGGAACG gave a yeast fitness of 0.647.
Variant GUUCCGUUGGCGUAAUGGUAACGCCUCUCCCUCCUAAGGAGAAGACUGCGGGUUCCAGUCGCGUACGGAACG has a yeast fitness of no more than 0.5.
For GUUCCGUUGGCGUAAUGGUAACGCCUCUCCCUCCUAAGGAGAAGACUGCGAGUUCGAGUCCCGUACAGAACG, the yeast fitness was 0.73.
In the case of GUUCCGUUGGCGUAAUGGUAACGCUUCUCUCUCCUAAGGUGAAGACUGCGGGUUCGAGUCCCGUACGGAACG, the yeast fitness is reported as no more than 0.5.
Work on GUUCCGUUGGCGUAAUGGUAACGCCUCUCCCUCCUAAGAAGAAGACUGCGGGUUCGAGUCCCCUACGGAUCG yielded a yeast fitness of no more than 0.5.
For GUUCCGUUGGCGUAAUGGUAACGCCUCUCCCUCCUAAGGAGAAGACUGCGGGUUCGAGUCCCGUACCGAACG, the yeast fitness was 0.797.
Variant GUUCCGUUGGCGUAAUGGUAACGCCUCCCCCUCCUAAGGAGAAGACUGCGGGUUCGAGCCCCGUACGGAACG has a yeast fitness of 0.694.
Variant GUUCCGUUGGCGUAAUGGUAACGCCUCUCCCCCCUAAGGAGAAGAUUGCAGGUUCGAGUCCCGUACGGAACG has a yeast fitness of 0.667.
Work on GUUCCGUUGGCGUAAUGGUAACGCCUCUCCCUCCCAAGGAGCAGAAUCCGGGUUCGAGUCACGUACGGAACG yielded a yeast fitness of no more than 0.5.
Work on GUUCCGUUGGCGUAAUGGUAACGCCUCUCCCUCCUAAGGAGAAGACUGCGGGUUCGAGCCCCGUACGGAACG yielded a yeast fitness of 0.932.
With GUUCCGUUGGCGUAAUGGUAACGCCUCUCCCUCCUAAGGAGAAGACUGCGGGUUCGAGGCCCGUACGGAACG the yeast fitness was 0.678.
In the case of GUUCCGUUGGCGUAAUGGUAACGCCUCUCCCUCCUAAGGAGAAGACUGCGGGUUCAAGUCCCGUACGGAACG, the yeast fitness is reported as 0.962.
For GUUCCGUUGGCGUAAUGGUAACGCCUCUCCCUCCUAAGAAGAAGACUGCGGGUUCGAGUCCCGUAUGGAACG, the yeast fitness was 0.504.
In the case of GUUCCGUUGGCGUAAUGGUAACGCCUCUCCCUCCUAAGGAGAAGACUGCGCGUUCGAGUCCCGUACGGAACG, the yeast fitness is reported as 0.654.
Variant GUUCCGUUGGCGUAAUGGUAACGCCUCUCCCUCCUAAGGAGAAGACUGCGGAUGCGAGUCCCGUACGGAACG has a yeast fitness of no more than 0.5.
GUUCCGUUGGCGUAAUGGUAACGCCUCUCCCUCCUAAGGAGAAGACUGCGGGUUCGACUCCCGUACGAAACG gave a yeast fitness of 0.639.
GUUCCGUUGGCGUAAUGGUAACGCCUCUCCCGCCUAAGGAGAAAAGUGCGGGUUCGAGUCCCGUACGGAACG showed a yeast fitness of no more than 0.5.

Reference: the RNAGym collection of RNA variant scans (doi:10.1126/science.aae0568)
